Numbered stars: 1 amine (or outer) side, 2 acyl side, 3 side chain; on linkers, the order of the positions; unused ones are H or OH. Peptide text beside a SMILES is read from it. * marks the point of attachment. Piperazinyl(4-(2,3-Cl2Ph)) = Clc1cccc(N2CCN(*)CC2)c1Cl; NH(4-MeO-phenyl) = COc1ccc(N*)cc1; NH(4-Cl-phenyl) = Clc1ccc(N*)cc1; X1 = Fc1ccc2c(C3CCN(*)CC3)noc2c1; CO = O=C([*:1])[*:2]
Columns and labels:
Assay type in all cases: functional
Details in all cases: read-out: DIZ
Klebsiella pneumoniae = test: Antibacterial activity against Klebsiella pneumoniae at 30 ug/ml after 24 hrs by agar well diffusion method
In short: (§1)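 Agar well diffusion. Inocula were grown in nutrient broth at 37 °C for 24 h, then subcultured in nutrient broth at room temperature. Compounds were made as a 1 mg/mL DMSO stock and diluted to 30 µg/mL final. Nutrient agar plates were spread-inoculated and 6 mm wells each got 0.1 mL. Controls were amoxicillin (reference) and DMSO (negative). Incubation was 24 h at 37 °C. Inhibition zone was measured in mm as the mean of three determinations.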

Staphylococcus aureus = test: Antibacterial activity against coagulase-positive Staphylococcus aureus at 30 ug/ml after 24 hrs by agar well diffusion method; in short: as §1
Aspergillus flavus = test: Antifungal activity against Aspergillus flavus at 30 ug/ml after 72 hrs by agar well diffusion method
In short: (§2)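 Fungal well diffusion. Inocula were subcultured in nutrient broth for one day, then spread on solidified medium. Compounds were made as a 1 mg/mL DMSO stock and diluted to 30 µg/mL final. Each 6 mm well got 0.1 mL. Controls were bavistin (reference) and DMSO (negative). Plates stood for 3 days at room temperature. Inhibition zone was measured in mm as the mean of three determinations.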

Xanthomonas oryzae = test: Antibacterial activity against Xanthomonas oryzae at 30 ug/ml after 24 hrs by agar well diffusion method
Aspergillus niger = test: Antifungal activity against Aspergillus niger at 30 ug/ml after 72 hrs by agar well diffusion method; in short: as §2
Fusarium oxysporum = test: Antifungal activity against Fusarium oxysporum at 30 ug/ml after 72 hrs by agar well diffusion method; in short: as §2
Escherichia coli = test: Antibacterial activity against Escherichia coli at 30 ug/ml after 24 hrs by agar well diffusion method; in short: as §1

What does the source list for `O=C(Nc1ccccc1F)N[C@@H](Cc1c[nH]c2ccccc12)C(=O)N1CCC(c2noc3cc(F)ccc23)CC1`?
zone of inhibition at 30 µg/mL (Klebsiella pneumoniae): 8 mm; zone of inhibition at 30 µg/mL (Staphylococcus aureus): 8 mm; zone of inhibition at 30 µg/mL (Aspergillus flavus): 9 mm; zone of inhibition at 30 µg/mL (Xanthomonas oryzae): 11 mm; zone of inhibition at 30 µg/mL (Aspergillus niger): 12 mm; zone of inhibition at 30 µg/mL (Fusarium oxysporum): 8 mm; zone of inhibition at 30 µg/mL (Escherichia coli): 11 mm

Which zone of inhibition at 30 µg/mL (Klebsiella pneumoniae) does the source give for `O=C([C@H](Cc1c[nH]c2ccccc12)NC(=S)Nc1ccccc1F)N1CCC(c2noc3cc(F)ccc23)CC1` here?
Its zone of inhibition at 30 µg/mL is 9 mm.

And the zone of inhibition at 30 µg/mL (Staphylococcus aureus)?
The zone of inhibition at 30 µg/mL was 9 mm.

What about the zone of inhibition at 30 µg/mL (Aspergillus flavus) of the same molecule?
Its zone of inhibition at 30 µg/mL is 10 mm.

And the zone of inhibition at 30 µg/mL (Xanthomonas oryzae)?
Its zone of inhibition at 30 µg/mL is 12 mm.

And the zone of inhibition at 30 µg/mL (Aspergillus niger)?
Its zone of inhibition at 30 µg/mL is 13 mm.

And the zone of inhibition at 30 µg/mL (Fusarium oxysporum)?
The zone of inhibition at 30 µg/mL was 7 mm.

And the zone of inhibition at 30 µg/mL (Escherichia coli)?
Its zone of inhibition at 30 µg/mL is 13 mm.

Which zone of inhibition at 30 µg/mL (Klebsiella pneumoniae) does the source give for `O=C(Nc1ccccc1F)N[C@@H](Cc1c[nH]c2ccccc12)C(=O)N1CCN(c2cccc(Cl)c2Cl)CC1` here?
The zone of inhibition at 30 µg/mL was 10 mm.

And the zone of inhibition at 30 µg/mL (Staphylococcus aureus)?
The zone of inhibition at 30 µg/mL was 11 mm.

What about the zone of inhibition at 30 µg/mL (Aspergillus flavus) of the same molecule?
The zone of inhibition at 30 µg/mL was 11 mm.

And the zone of inhibition at 30 µg/mL (Xanthomonas oryzae)?
Its zone of inhibition at 30 µg/mL is 9 mm.

What about the zone of inhibition at 30 µg/mL (Aspergillus niger) of the same molecule?
The zone of inhibition at 30 µg/mL was 10 mm.

What about the zone of inhibition at 30 µg/mL (Fusarium oxysporum) of the same molecule?
The zone of inhibition at 30 µg/mL was 7 mm.

What about the zone of inhibition at 30 µg/mL (Escherichia coli) of the same molecule?
Its zone of inhibition at 30 µg/mL is 9 mm.

Which zone of inhibition at 30 µg/mL (Klebsiella pneumoniae) does the source give for `O=C([C@H](Cc1c[nH]c2ccccc12)NC(=S)Nc1ccccc1F)N1CCN(c2cccc(Cl)c2Cl)CC1` here?
The zone of inhibition at 30 µg/mL was 11 mm.

What about the zone of inhibition at 30 µg/mL (Staphylococcus aureus) of the same molecule?
Its zone of inhibition at 30 µg/mL is 12 mm.

What about the zone of inhibition at 30 µg/mL (Aspergillus flavus) of the same molecule?
The zone of inhibition at 30 µg/mL was 12 mm.

What about the zone of inhibition at 30 µg/mL (Xanthomonas oryzae) of the same molecule?
The zone of inhibition at 30 µg/mL was 10 mm.

What about the zone of inhibition at 30 µg/mL (Aspergillus niger) of the same molecule?
The zone of inhibition at 30 µg/mL was 11 mm.

And the zone of inhibition at 30 µg/mL (Fusarium oxysporum)?
The zone of inhibition at 30 µg/mL was 6 mm.

What about the zone of inhibition at 30 µg/mL (Escherichia coli) of the same molecule?
The zone of inhibition at 30 µg/mL was 10 mm.

Which results are given for `O=C(CNC(=O)Nc1ccc(Cl)cc1)NCC(=O)N[C@@H](Cc1ccccc1)C(=O)N1CCC[C@H]1C(=O)N1CCC(c2noc3cc(F)ccc23)CC1` ({NH(4-Cl-phenyl)-CO}-GGFP-X1)?
zone of inhibition at 30 µg/mL (Klebsiella pneumoniae): 23 mm; zone of inhibition at 30 µg/mL (Staphylococcus aureus): 21 mm; zone of inhibition at 30 µg/mL (Aspergillus flavus): 26 mm; zone of inhibition at 30 µg/mL (Xanthomonas oryzae): 25 mm; zone of inhibition at 30 µg/mL (Aspergillus niger): 31 mm; zone of inhibition at 30 µg/mL (Fusarium oxysporum): 28 mm; zone of inhibition at 30 µg/mL (Escherichia coli): 28 mm

Which results are given for `O=C(CNC(=O)Nc1ccc(Cl)cc1)NCC(=O)N[C@@H](Cc1ccccc1)C(=O)N1CCC[C@H]1C(=O)N1CCN(c2cccc(Cl)c2Cl)CC1` ({NH(4-Cl-phenyl)-CO}-GGFP-{Piperazinyl(4-(2,3-Cl2Ph))})?
zone of inhibition at 30 µg/mL (Klebsiella pneumoniae): 22 mm; zone of inhibition at 30 µg/mL (Staphylococcus aureus): 20 mm; zone of inhibition at 30 µg/mL (Aspergillus flavus): 25 mm; zone of inhibition at 30 µg/mL (Xanthomonas oryzae): 24 mm; zone of inhibition at 30 µg/mL (Aspergillus niger): 30 mm; zone of inhibition at 30 µg/mL (Fusarium oxysporum): 27 mm; zone of inhibition at 30 µg/mL (Escherichia coli): 27 mm

For `CC[C@H](C)[C@H](NC(=O)CNC(=O)CNC(=O)Nc1ccc(Cl)cc1)C(=O)N1CCC[C@H]1C(=O)N1CCC(c2noc3cc(F)ccc23)CC1` ({NH(4-Cl-phenyl)-CO}-GGIP-X1), which zone of inhibition at 30 µg/mL (Klebsiella pneumoniae) is on record?
Its zone of inhibition at 30 µg/mL is 18 mm.

And the zone of inhibition at 30 µg/mL (Staphylococcus aureus)?
Its zone of inhibition at 30 µg/mL is 19 mm.

And the zone of inhibition at 30 µg/mL (Aspergillus flavus)?
The zone of inhibition at 30 µg/mL was 24 mm.

What about the zone of inhibition at 30 µg/mL (Xanthomonas oryzae) of the same molecule?
Its zone of inhibition at 30 µg/mL is 22 mm.

What about the zone of inhibition at 30 µg/mL (Aspergillus niger) of the same molecule?
Its zone of inhibition at 30 µg/mL is 27 mm.

And the zone of inhibition at 30 µg/mL (Fusarium oxysporum)?
Its zone of inhibition at 30 µg/mL is 26 mm.

And the zone of inhibition at 30 µg/mL (Escherichia coli)?
The zone of inhibition at 30 µg/mL was 26 mm.

What does the source list for `COc1ccc(NC(=O)NCC(=O)N[C@@H](Cc2ccccc2)C(=O)NCC(=O)N[C@@H](Cc2ccccc2)C(=O)N2CCC[C@H]2C(=O)N2CCC(c3noc4cc(F)ccc34)CC2)cc1` ({NH(4-MeO-phenyl)-CO}-GFGFP-X1)?
zone of inhibition at 30 µg/mL (Klebsiella pneumoniae): 30 mm; zone of inhibition at 30 µg/mL (Staphylococcus aureus): 28 mm; zone of inhibition at 30 µg/mL (Aspergillus flavus): 29 mm; zone of inhibition at 30 µg/mL (Xanthomonas oryzae): 30 mm; zone of inhibition at 30 µg/mL (Aspergillus niger): 35 mm; zone of inhibition at 30 µg/mL (Fusarium oxysporum): 32 mm; zone of inhibition at 30 µg/mL (Escherichia coli): 30 mm

With `COc1ccc(NC(=O)NCC(=O)NCC(=O)N[C@@H](Cc2ccccc2)C(=O)N2CCC[C@H]2C(=O)N2CCC(c3noc4cc(F)ccc34)CC2)cc1` ({NH(4-MeO-phenyl)-CO}-GGFP-X1) as the molecule, how does the zone of inhibition at 30 µg/mL (Klebsiella pneumoniae) read?
Its zone of inhibition at 30 µg/mL is 19 mm.

And the zone of inhibition at 30 µg/mL (Staphylococcus aureus)?
The zone of inhibition at 30 µg/mL was 17 mm.

And the zone of inhibition at 30 µg/mL (Aspergillus flavus)?
Its zone of inhibition at 30 µg/mL is 20 mm.

And the zone of inhibition at 30 µg/mL (Xanthomonas oryzae)?
Its zone of inhibition at 30 µg/mL is 24 mm.

What about the zone of inhibition at 30 µg/mL (Aspergillus niger) of the same molecule?
The zone of inhibition at 30 µg/mL was 27 mm.

And the zone of inhibition at 30 µg/mL (Fusarium oxysporum)?
The zone of inhibition at 30 µg/mL was 23 mm.

And the zone of inhibition at 30 µg/mL (Escherichia coli)?
Its zone of inhibition at 30 µg/mL is 26 mm.

`COc1ccc(NC(=O)NCC(=O)NCC(=O)N[C@@H](Cc2ccccc2)C(=O)N2CCC[C@H]2C(=O)N2CCN(c3cccc(Cl)c3Cl)CC2)cc1` ({NH(4-MeO-phenyl)-CO}-GGFP-{Piperazinyl(4-(2,3-Cl2Ph))}) was tested. Which zone of inhibition at 30 µg/mL (Klebsiella pneumoniae) did it give?
The zone of inhibition at 30 µg/mL was 18 mm.

What about the zone of inhibition at 30 µg/mL (Staphylococcus aureus) of the same molecule?
The zone of inhibition at 30 µg/mL was 16 mm.

What about the zone of inhibition at 30 µg/mL (Aspergillus flavus) of the same molecule?
The zone of inhibition at 30 µg/mL was 19 mm.

What about the zone of inhibition at 30 µg/mL (Xanthomonas oryzae) of the same molecule?
Its zone of inhibition at 30 µg/mL is 23 mm.

What about the zone of inhibition at 30 µg/mL (Aspergillus niger) of the same molecule?
Its zone of inhibition at 30 µg/mL is 26 mm.

What about the zone of inhibition at 30 µg/mL (Fusarium oxysporum) of the same molecule?
Its zone of inhibition at 30 µg/mL is 22 mm.

And the zone of inhibition at 30 µg/mL (Escherichia coli)?
Its zone of inhibition at 30 µg/mL is 25 mm.

Source: ChEMBL document CHEMBL1932971, “Synthesis of uriedo and thiouriedo derivatives of peptide conjugated heterocycles - A new class of promising antimicrobials” (2012)
